This passage reports IC50 and Activity results from ChEMBL document CHEMBL1139732, “Identification and optimisation of 5-amino-7-aryldihydro-1,4-diazepines as 5-HT2A ligands” (Bioorg Med Chem Lett, 2006).

For data set [1], the target named is 5-hydroxytryptamine receptor 2A (Homo sapiens, UniProt P28223). Nature of the data set: Displacement of [3H]ketanserin from human 5HT2A receptor expressed in CHOK1 cells. Type of data set: cell-based, CHO-K1. A digest of the protocol:
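Membranes from confluent CHO K1 cells expressing human 5-HT2A were incubated with [3H]ketanserin (76 Ci/mmol) for 15 min at 37 °C with shaking at 180 rpm. Buffer was 50 mM Tris pH 7.7, 0.1% ascorbate, pargyline, MgSO4 and 0.5 mM EDTA. Bound and free ligand were separated by GF/B filtration and the filters counted. Mianserin defined non-specific binding. Five-point log titrations were fitted with a four-parameter curve to give IC50 and Ki.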
(In a radioligand displacement assay an active substance lowers the binding of a labelled ligand.)

Data set [2] has as its target Voltage-gated inwardly rectifying potassium channel KCNH2 (Homo sapiens, UniProt Q12809). The experiment in a line: Activity at HERG potassium channel. In kind it is functional.
The target of data set [3] is T1, 5-hydroxytryptamine receptor 2C (Homo sapiens, UniProt P28335).
T1 sequence (P28335 whole entry): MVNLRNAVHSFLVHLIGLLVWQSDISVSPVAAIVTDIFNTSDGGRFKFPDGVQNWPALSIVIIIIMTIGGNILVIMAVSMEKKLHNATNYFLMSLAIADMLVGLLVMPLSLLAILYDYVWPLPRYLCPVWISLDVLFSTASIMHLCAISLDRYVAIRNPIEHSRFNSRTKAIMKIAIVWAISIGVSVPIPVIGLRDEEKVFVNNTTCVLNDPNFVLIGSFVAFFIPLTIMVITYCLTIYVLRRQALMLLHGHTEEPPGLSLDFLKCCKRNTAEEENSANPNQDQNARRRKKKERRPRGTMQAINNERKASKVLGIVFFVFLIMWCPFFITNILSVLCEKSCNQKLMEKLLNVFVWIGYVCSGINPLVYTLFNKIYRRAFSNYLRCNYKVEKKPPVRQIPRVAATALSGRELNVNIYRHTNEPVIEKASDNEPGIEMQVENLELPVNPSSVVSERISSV
The experiment in a line: Binding affinity to 5HT2C receptor.

Data set [4] deals with 5-hydroxytryptamine receptor 2A (Rattus norvegicus, UniProt P14842). The experiment in a line: Binding affinity to rat 5HT2A receptor.
Sequence of 5-hydroxytryptamine receptor 2A (Rattus norvegicus, UniProt P14842) (P14842 whole entry): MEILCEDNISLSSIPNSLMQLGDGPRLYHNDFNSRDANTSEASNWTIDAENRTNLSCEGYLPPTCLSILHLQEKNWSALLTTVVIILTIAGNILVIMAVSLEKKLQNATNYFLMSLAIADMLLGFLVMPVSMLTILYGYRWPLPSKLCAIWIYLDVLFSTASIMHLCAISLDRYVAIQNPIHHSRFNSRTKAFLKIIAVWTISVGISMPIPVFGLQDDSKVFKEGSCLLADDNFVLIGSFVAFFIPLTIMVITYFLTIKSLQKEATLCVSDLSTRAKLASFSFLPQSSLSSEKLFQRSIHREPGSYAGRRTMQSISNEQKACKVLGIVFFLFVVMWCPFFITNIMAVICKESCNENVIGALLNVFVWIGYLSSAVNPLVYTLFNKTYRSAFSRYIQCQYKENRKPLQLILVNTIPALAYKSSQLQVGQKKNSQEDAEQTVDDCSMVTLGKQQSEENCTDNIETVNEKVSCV

Structures are written as SMILES.

Sequence of 5-hydroxytryptamine receptor 2A (Homo sapiens, UniProt P28223) (P28223 whole entry): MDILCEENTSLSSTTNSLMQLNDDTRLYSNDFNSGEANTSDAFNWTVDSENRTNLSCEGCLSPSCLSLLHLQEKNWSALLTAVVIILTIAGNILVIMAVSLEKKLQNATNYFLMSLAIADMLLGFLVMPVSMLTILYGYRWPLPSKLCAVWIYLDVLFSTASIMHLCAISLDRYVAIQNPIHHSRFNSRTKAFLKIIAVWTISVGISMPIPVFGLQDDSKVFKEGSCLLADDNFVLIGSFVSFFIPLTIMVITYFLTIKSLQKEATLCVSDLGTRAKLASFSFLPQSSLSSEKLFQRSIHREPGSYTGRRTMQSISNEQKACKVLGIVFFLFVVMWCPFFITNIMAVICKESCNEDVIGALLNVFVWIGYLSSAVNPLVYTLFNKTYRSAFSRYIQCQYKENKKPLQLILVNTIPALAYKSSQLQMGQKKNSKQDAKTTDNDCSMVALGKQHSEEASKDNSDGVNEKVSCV
Sequence of Voltage-gated inwardly rectifying potassium channel KCNH2 (Q12809 whole entry): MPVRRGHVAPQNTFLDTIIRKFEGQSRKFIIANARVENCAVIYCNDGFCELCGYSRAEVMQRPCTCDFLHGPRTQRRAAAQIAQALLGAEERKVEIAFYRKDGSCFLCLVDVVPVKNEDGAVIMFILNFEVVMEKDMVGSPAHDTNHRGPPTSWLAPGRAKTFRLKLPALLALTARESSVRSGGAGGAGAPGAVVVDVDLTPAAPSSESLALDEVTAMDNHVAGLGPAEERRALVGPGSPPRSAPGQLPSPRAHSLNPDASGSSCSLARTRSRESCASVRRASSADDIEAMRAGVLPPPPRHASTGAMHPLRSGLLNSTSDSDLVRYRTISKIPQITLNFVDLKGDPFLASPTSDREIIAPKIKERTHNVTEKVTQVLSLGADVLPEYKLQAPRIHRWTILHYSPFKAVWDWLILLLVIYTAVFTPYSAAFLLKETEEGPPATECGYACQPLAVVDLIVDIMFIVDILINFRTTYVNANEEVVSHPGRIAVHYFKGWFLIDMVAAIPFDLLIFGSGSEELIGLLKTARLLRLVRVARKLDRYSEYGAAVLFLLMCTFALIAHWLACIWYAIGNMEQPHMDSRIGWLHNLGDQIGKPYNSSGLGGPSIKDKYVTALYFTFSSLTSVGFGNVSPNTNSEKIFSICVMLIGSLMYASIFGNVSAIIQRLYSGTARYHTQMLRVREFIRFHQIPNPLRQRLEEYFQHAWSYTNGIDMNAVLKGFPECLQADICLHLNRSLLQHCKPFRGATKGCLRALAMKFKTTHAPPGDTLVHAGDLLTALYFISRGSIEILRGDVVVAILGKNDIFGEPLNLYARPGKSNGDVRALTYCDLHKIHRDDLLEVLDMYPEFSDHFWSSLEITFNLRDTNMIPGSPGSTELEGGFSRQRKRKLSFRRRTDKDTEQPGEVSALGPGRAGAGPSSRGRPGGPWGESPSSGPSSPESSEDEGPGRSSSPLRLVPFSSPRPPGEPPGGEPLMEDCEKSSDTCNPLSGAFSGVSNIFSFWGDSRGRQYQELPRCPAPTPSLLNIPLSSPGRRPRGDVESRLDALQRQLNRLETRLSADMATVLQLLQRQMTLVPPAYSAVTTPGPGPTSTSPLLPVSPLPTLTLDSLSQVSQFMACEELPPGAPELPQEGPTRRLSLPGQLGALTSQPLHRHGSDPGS

Take `Cc1ccc(C2=CC(NC(C)(C)C)=NCCN2)c(C)c1`: the IC50 in data set [1] was 0.071 µM. The Activity in data set [2] is above 1000 nM.

As for `CCN(CC)C1=NCCNC(c2ccc(C)cc2)=C1`, the IC50 in data set [1] was above 1 µM. For the same molecule, the Activity in data set [2] is reported as above 1000 nM.

In the case of `CC(C)(C)NC1=NCCNC(c2cccc(C(F)(F)F)c2)=C1`, in data set [1], the IC50 is 0.514 µM. The same molecule registered an Activity in data set [2] above 1000 nM.

For `CCC(C)(CC)NC1=NCCNC(c2ccccc2F)=C1`, in data set [1], the concentration for half-maximal inhibition (IC50) was determined as 0.0045 µM. The molecule further came in with an Activity in data set [2] above 1000 nM.

The molecule `CCN(CC)C1=NCCNC(c2ccccc2F)=C1` gave an IC50 in data set [1] above 1 µM. Moreover, the Activity in data set [2] is on record as above 1000 nM.

As to `CCC(CC)(CC)NC1=NCCNC(c2ccc(F)cc2F)=C1`, the IC50 was 0.0037 µM in data set [1] and 0.086 µM in data set [3]. Also, the Activity in data set [2] is on record as above 1000 nM.

Consider `Cc1ccc(C2=CC(NC(C)(C)Cc3ccccc3)=NCCN2)cc1`, for which the IC50 in data set [1] amounted to 0.0024 µM. Moreover, the Activity in data set [2] was 300 nM.

In the case of `CC(C)(C)NC1=NCCNC(c2ccc(F)cc2)=C1`, the IC50 in data set [1] was determined as 0.021 µM; in data set [3], 0.637 µM. This molecule gave an Activity in data set [2] above 1000 nM.

For `CC1(NC2=NCCNC(c3ccc(F)cc3)=C2)CCCCC1`, the IC50 in data set [1] stood at 0.0016 µM. Further, the Activity in data set [2] is listed as above 1000 nM.

For the molecule `CCC(C)(CC)NC1=NCCNC(c2ccc(F)cc2)=C1`, the IC50 in data set [1] was 0.0015 µM; in data set [3] it was 0.016 µM. For the same molecule, the Activity in data set [2] is reported as above 1000 nM.

Regarding `Cc1ccc(C2=CC(NC(C)(C)C)=NCCN2)c(F)c1`, in data set [1], the IC50 came out at 0.014 µM. Also, in data set [2], the Activity is reported as above 1000 nM.

In the case of `Cc1ccc(C2=CC(N3CCOCC3)=NCCN2)cc1`, the IC50 in data set [1] is above 1 µM. The Activity in data set [2] is on record as above 1000 nM.

On to `CCC1(NC2=NCCNC(c3ccc(F)cc3)=C2)CCCC1`, for which the IC50 in data set [1] stood at 0.0008 µM. Besides, in data set [2], the Activity was above 1000 nM.

On to `CC(C)(C)NC1=NCCNC(c2ccc(F)cc2F)=C1`, for which the IC50 in data set [1] turned out to be 0.011 µM. Besides, in data set [2], the Activity is listed as above 1000 nM.

In the case of `CCC(C)(CC)NC1=NCCNC(c2ccc(C)cc2)=C1`, the concentration for half-maximal inhibition (IC50) in data set [1] came to 0.0149 µM; in data set [3] it was 0.075 µM. In addition, in data set [2], the Activity is on record as above 1000 nM.

Turning to `CC(C)(C)NC1=NCCNC(c2ccccc2)=C1`, the values for the concentration for half-maximal inhibition (IC50) in data set [1] and in data set [3] were 0.035 µM and 1.05 µM, respectively. The Activity in data set [2] is reported as above 1000 nM.

Regarding `CC(C)(C)NC1=NCCNC(c2ccccc2F)=C1`, the IC50 in data set [1] was 0.018 µM. For the same molecule, the Activity in data set [2] is on record as above 1000 nM.

`COc1ccc(C2=CC(NC(C)(C)C)=NCCN2)cc1`: the IC50 in data set [1] turned out to be 0.534 µM. Also, the Activity in data set [2] was above 1000 nM.

Regarding `CCC1(NC2=NCCNC(c3ccc(F)cc3F)=C2)CCCC1`, the IC50 in data set [1] was determined as 0.0011 µM; in data set [4], 0.0023 µM; in data set [3] it was 0.027 µM. Also, in data set [2], the Activity was above 1000 nM.

In the case of `Cc1ccc(C2=CC(N3CCNCC3)=NCCN2)cc1`, in data set [1], the IC50 is above 1 µM. Further, the Activity in data set [2] is above 1000 nM.

Consider `CC(C)(C)NC1=NCCNC(c2ccc(C#N)cc2)=C1`, for which the IC50 in data set [1] worked out at 2.8 µM. This molecule registered an Activity in data set [2] above 1000 nM.

Regarding `Cc1ccc(C2=CC(NC(C)(C)C)=NCCN2)cc1`, the IC50 in data set [1] came to 0.011 µM. In data set [2], this molecule returned an Activity above 1000 nM.

Molecule `CC(C)(C)NC1=NCCNC(c2ccccc2Cl)=C1` came in with an IC50 in data set [1] of 0.076 µM. The molecule also came in with an Activity in data set [2] above 1000 nM.

In the case of `CC(C)(Cc1ccccc1)NC1=NCCNC(c2ccccc2F)=C1`, the IC50 in data set [1] was 0.0038 µM. The Activity in data set [2] came to 270 nM.

`CCC1(NC2=NCCNC(c3ccccc3F)=C2)CCCC1` displayed an IC50 in data set [1] of 0.0036 µM. In data set [2], this molecule had an Activity above 1000 nM.

Consider `Cc1ccccc1C1=CC(NC(C)(C)C)=NCCN1`, for which the IC50 in data set [1] was 0.112 µM. The molecule also registered an Activity in data set [2] above 1000 nM.

Regarding `CC(C)(NC1=NCCNC(c2ccc(F)cc2F)=C1)C1CCC1`, in data set [1], the IC50 was determined as 0.0014 µM. In data set [2], the Activity was above 1000 nM.

For `CC(C)(C)CNC1=NCCNC(c2ccccc2F)=C1`, in data set [1], the IC50 amounted to 1.52 µM. Moreover, the Activity in data set [2] is recorded as above 1000 nM.

The IC50 is the midpoint of a concentration-inhibition curve. High values mean weaker potency in that assay, low ones greater potency in that assay.
